Compound activity from PubChem.
Rows were chosen to be rich in hits. Some 2% of all compounds tested hit in one or more screens of this group.
PG9 binder: small molecules binding HIV-1 gp120 antibody PG9. TR-FRET gp120-PG9 antibody binding. inhibition, % at 6.7 µM. 0.43% of 360,000 active. AID 624416; in the data active = inhibition above about 8.5%
NR2E3 ag-1: agonists of human nuclear receptor NR2E3; AID 2300; GST-NR2E3/biotin-RetCOR TR-FRET, 1536-well; inhibition of corepressor binding, % at 4.78 µM; 0.12% of 320,000 active;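 active = percent inhibition above the cutoff of mean plus 3 SD of all tested compounds, set per screening campaign, cut at about 20% in these data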
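system = GST-tagged NR2E3 plus biotinylated RetCOR corepressor | input = 1.35 nM GST-NR2E3 | also added = 7 nM biotin-RetCOR | schedule = 5 h incubation at 4 °C | measured by = TR-FRET with europium anti-GST and streptavidin-D2, 340 nm excitation | read-out = percent loss of FRET ratio relative to control wells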
Rev-erbA mod: modulators of human Rev-erb alpha DNA binding | AID 1259318 | Rev-erbα–FITC-DNA binding, fluorescence polarization, 90 min | 0.79% of 370,000 active | activity, % at 10 µM;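 active = activity above about 14%, limit read from the data; passing the limit was not always enough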
Target sequence (P20393 whole entry, looked up): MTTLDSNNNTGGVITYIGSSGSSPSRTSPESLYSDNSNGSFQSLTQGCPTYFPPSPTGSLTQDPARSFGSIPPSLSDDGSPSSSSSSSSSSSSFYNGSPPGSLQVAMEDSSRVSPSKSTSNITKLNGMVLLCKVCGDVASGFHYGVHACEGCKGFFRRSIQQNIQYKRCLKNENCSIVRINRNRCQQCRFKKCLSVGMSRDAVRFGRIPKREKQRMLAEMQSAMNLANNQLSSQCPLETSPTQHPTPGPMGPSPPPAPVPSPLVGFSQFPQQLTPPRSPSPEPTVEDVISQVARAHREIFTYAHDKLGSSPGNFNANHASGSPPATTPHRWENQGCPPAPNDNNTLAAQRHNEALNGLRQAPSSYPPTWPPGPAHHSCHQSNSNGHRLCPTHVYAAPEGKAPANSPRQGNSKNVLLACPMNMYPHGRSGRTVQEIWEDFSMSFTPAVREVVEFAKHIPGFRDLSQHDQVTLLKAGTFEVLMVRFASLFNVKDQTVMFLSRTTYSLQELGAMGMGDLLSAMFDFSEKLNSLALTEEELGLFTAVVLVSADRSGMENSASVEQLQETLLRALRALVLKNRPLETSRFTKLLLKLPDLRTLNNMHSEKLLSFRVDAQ
Neddyl block: cullin neddylation inhibition | P61081+Q13564 | TR-FRET cullin neddylation, biochemical | calls only at 25 µM | 0.58% of 360,000 active | AID 651699; in the data active = inhibition above about 36%
NR2E3 ag-2: human photoreceptor-specific nuclear receptor agonism; 0.35% of 360,000 active; CHO-S Gal4-NCOR/VP16-NR2E3 two-hybrid, luciferase; inhibition of corepressor binding, % at 3.98 µM; Q9Y5X4;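 active = inhibition above the mean of all tested compounds plus 3 SD, cut at about 70% in these data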;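 note: higher means lower luciferase signal from less NR2E3 corepressor binding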
NR1D1 mod conf: confirmation of modulators of human Rev-erb alpha DNA binding; shares compounds with Rev-erbA mod; Rev-erb alpha FITC-DNA binding, fluorescence polarization, 90 min; activation, % at 25 µM; 61% of 3,000 active; AID 1259319;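 active = activation at or above a set limit, or at least 3 SD above the negative control mean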
RORg DNA counter: affects RORgamma DNA binding in a Rev-erb alpha counter-screen. shares compounds with Rev-erbA mod. purified RORgamma protein-FITC-DNA binding, fluorescence polarization. IC50, µM. 8% of 910 active. AID 1259320;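 active = Compounds whose fitted half-maximal concentration for disrupting protein-DNA binding is below 10 micromolar; the record names Rev-erb in its text, so the target is in doubt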
Each line names hits and unclear results; the compound was inactive in the other large screens (follow-up assays come after a bar, where shown).

NC(=O)[C@@H]1CCCN1C(=O)[C@H]1O[C@@H](n2ccc(N)nc2=O)[C@H](O)[C@@H]1O	none (no result: NR2E3 ag-1, Neddyl block, NR2E3 ag-2)
C=CCN1C(=O)/C(=C2/Sc3ccc(OC)cc3N2C)SC1=NCc1ccccc1	Rev-erbA mod 55.2 | NR1D1 mod conf 47.1 | RORg DNA counter inactive
COc1ccc(OCc2cc(C(=O)N3CCCC(CO)C3)no2)c2ccccc12 (stereo not given)	none
C=CCNC(=O)c1ccccc1NC(=O)C1CC(=O)N(C(C)C)C1 (stereo not given)	none
CCOC(=O)C1CCN(C(=O)C2CCCN2S(=O)(=O)c2ccc(Cl)cc2)CC1 (stereo not given)	none
CSc1ccc(C(=O)Nc2cc(S(=O)(=O)N3CCOCC3)ccc2N2CCOCC2)cc1[N+](=O)[O-]	none (no result: NR2E3 ag-1)
CC(=O)N1CCc2c(sc(NC(=O)C3CC3)c2-c2nc3ccccc3s2)C1	Rev-erbA mod 169.8 | NR1D1 mod conf inactive
CCOc1cccc2cc(-c3cn4cc(C)ccc4n3)c(=O)oc12	Rev-erbA mod 53.0 | NR1D1 mod conf 24.5
COc1ccc(-n2nc(C(=O)NCC(=O)NCc3ccc(F)cc3)c3ccccc3c2=O)c(OC)c1	Rev-erbA mod 27 (no result: NR2E3 ag-1) | NR1D1 mod conf inactive
COc1ccccc1C(=O)Nc1cccc(NC(=O)c2ccccc2OC)n1	Rev-erbA mod 23 | NR1D1 mod conf inactive
COc1ccccc1C(=O)NNC(=O)c1cccc(Cl)c1	Rev-erbA mod 29 | NR1D1 mod conf inactive
Cc1ccc(/C=C2\SC(=S)N(CC(=O)Nc3cccnc3)C2=O)cc1	none
O=C(COC(=O)CNC(=O)c1ccccc1)NC(=O)NC1CCCCC1	none (no result: NR2E3 ag-1)
Cc1cc2n(n1)C(c1cn(-c3ccccc3)nc1C)Nc1ccccc1-2 (stereo not given)	Rev-erbA mod 28.5 | NR1D1 mod conf inactive
C[N+](C)(C)CCNC(=O)c1ccccc1	none (no result: NR2E3 ag-1)
C[C@H]1CN([C@@H](C)CO)C(=O)CCCn2nncc2CO[C@@H]1CN(C)Cc1ccc2cccnc2c1	none (no result: NR2E3 ag-1, Neddyl block, NR2E3 ag-2)
O=C(CSc1nnc2c(n1)[nH]c1ccc(S(=O)(=O)N3CCOCC3)cc12)Nc1ccc(F)c(F)c1	Rev-erbA mod 45 | NR1D1 mod conf inactive
COc1ccc(CCNC(=O)CSc2ncc(C(=O)Nc3ccccc3)c(=O)n2C)cc1	none
Cc1ccc(OCCC(=O)OCC(=O)NC(=O)NCc2ccccc2)cc1	Rev-erbA mod 17.5 | NR1D1 mod conf inactive
Cc1ccc(C)c(Nc2nc3c(S(=O)(=O)c4ccccc4)nnn3c3ccccc23)c1	Rev-erbA mod 63.3 | NR1D1 mod conf 32.8 | RORg DNA counter inactive
Cc1ccccc1C(=O)N[C@@H](Cc1cccnc1)C(=O)N1CCC[C@H]1C(=O)NC1CCCC1	none (no result: NR2E3 ag-1, Neddyl block, NR2E3 ag-2)
CCC(C(=O)NC1CCCC1)n1c2ccccc2c2nc(=O)cc(C)n21 (stereo not given)	none (no result: NR2E3 ag-1)
COc1cc(C(=O)Nc2nc(-c3cc(C)ccc3C)c(C)s2)ccc1OCC(=O)Nc1ccc(F)cc1	Rev-erbA mod 71.2 | NR1D1 mod conf 48.8 | RORg DNA counter inactive
COc1ccc(C2C(C(=O)N3CCN(C=O)CC3)CC(=O)N2c2ccc(OC)cc2)cc1 (stereo not given)	none (no result: PG9 binder, NR2E3 ag-1, Neddyl block, NR2E3 ag-2)
CCCn1c(N)c(C(=O)CSc2nc(C)nc3sc(C)c(C)c23)c(=O)[nH]c1=O	Rev-erbA mod 34.5 | NR1D1 mod conf 61.1 | RORg DNA counter inactive
CN(Cc1ccccc1)C(=O)OCc1cn(Cc2ccc(F)c(F)c2)nn1	none (no result: PG9 binder, NR2E3 ag-1, Neddyl block, NR2E3 ag-2)
Oc1ccc(Nc2nc(-c3ccccc3)nc3ccccc23)cc1	none (no result: PG9 binder, Rev-erbA mod)
O=C(CSc1nnc(-c2ccc(S(=O)(=O)N3CCOCC3)cc2)o1)c1ccccc1F	Rev-erbA mod 20.9 | NR1D1 mod conf inactive
O=C(O)c1cc(O)c2c(c1)[C@@H]([C@H]1c3cc(C(=O)O)cc(O)c3C(=O)c3c(O[C@H]4O[C@H](CO)[C@@H](O)[C@H](O)[C@H]4O)cccc31)c1cccc(O[C@H]3O[C@H](CO)[C@@H](O)[C@H](O)[C@H]3O)c1C2=O	none (no result: PG9 binder, NR2E3 ag-1, Neddyl block, NR2E3 ag-2)
CN(C)/C=N/c1c(C#N)cnn1-c1nc2ccccc2s1	Rev-erbA mod 50 | NR1D1 mod conf 19
COc1ccc(-n2nc(C(=O)NCC(=O)Nc3ccccn3)c3ccccc3c2=O)cc1	Rev-erbA mod 42 | NR1D1 mod conf 18
CCOc1cccc2cc(C(N)=O)c(=NCc3ccccc3)oc12	Rev-erbA mod 48 | NR1D1 mod conf 17
Cc1ccc(-c2cc(C(F)F)nc3sc4c(=O)[nH]cnc4c23)cc1	Rev-erbA mod 107.4 | NR1D1 mod conf 113.2 | RORg DNA counter inactive
Cc1sc(NC(=O)Cc2ccc3c(c2)OCO3)nc1-c1ccc2c(c1)CCN2C(=O)c1ccccc1F	Rev-erbA mod 45 | NR1D1 mod conf 53
COc1ccc(C(=O)OCc2cc3cccc(C)c3[nH]c2=O)cc1	Rev-erbA mod 59 | NR1D1 mod conf 26
COc1ccc(Cn2ccc3ccc(-c4ccc5ccn(C(=O)c6cccc(OC)c6)c5c4)cc32)cc1	Rev-erbA mod 38 (no result: PG9 binder, NR2E3 ag-1, Neddyl block, NR2E3 ag-2) | NR1D1 mod conf 71 | RORg DNA counter inactive
CCCCCCn1cc(C(=O)O)c(=O)c2cc(F)c(N3CCN(C(=O)OCC)CC3)cc21	Rev-erbA mod 30.7 | NR1D1 mod conf inactive
CSc1nc(N)c(C(=O)NC2CCCCC2)s1	Rev-erbA mod 23 | NR1D1 mod conf inactive
N#C/C(=N\Nc1ccc(S(=O)(=O)N2CCCCCC2)cc1)C(N)=S	none
CCc1ccc2c(COC(=O)c3n[nH]c4ccccc34)cc(=O)oc2c1	none
COC(=O)C1CN(Cc2ccc(F)cc2)CCS(=O)(=O)N1Cc1ccccc1 (stereo not given)	none (no result: PG9 binder, NR2E3 ag-1, Neddyl block, NR2E3 ag-2)
COc1ccccc1CN(C)C(=O)C(NC(=O)Cc1cccc2ccccc12)C(C)C (stereo not given)	none
O[C@@H](COc1cccc2ncccc12)CN1CCN(C2c3ccccc3[C@@H]3[C@H](c4ccccc42)C3(F)F)CC1 (stereo not given in full)	none (no result: PG9 binder, NR2E3 ag-1, Neddyl block, NR2E3 ag-2)
Cc1ccc(C)c(Nc2nc3ccccc3n3cnnc23)c1	none
Cc1cc(O)c(/C=N/OCc2ccc(Cl)cc2Cl)c(=O)o1	none
CCCN1C=CC(=CC=C(C#N)C#N)C=C1	Rev-erbA mod 28 | NR1D1 mod conf inactive
O=C(CSc1nnc(-c2cnccn2)n1-c1ccccc1)c1ccccc1Br	none (no result: PG9 binder, NR2E3 ag-1, Neddyl block, NR2E3 ag-2)
CCOc1ccc(N=C(C)Nc2ccc(OCC)cc2)cc1	none (no result: PG9 binder, NR2E3 ag-1, Neddyl block, NR2E3 ag-2)
COc1ccc(CNC(=O)CSc2nnnn2C)cc1OC	Rev-erbA mod 31 | NR1D1 mod conf inactive
FC(F)(F)c1cc(-c2ccccn2)nc2cc(-c3ccccc3)nn12	Rev-erbA mod 45 | NR1D1 mod conf 24
CCc1ccc(-c2cc3c(=O)n(CC(=O)N4CCCC4)nc(C)n3n2)cc1	Rev-erbA mod 49 | NR1D1 mod conf 20
O=C(NCCc1ccccc1)c1ccc2c(c1)S(=O)(=O)c1ccccc1C2=O	none
CCOC(=O)c1c(NC(=O)c2cc3n(n2)C(C(F)(F)F)CC(c2ccccc2)N3)sc(C)c1C (stereo not given)	Rev-erbA mod 36 | NR1D1 mod conf inactive
